Experimental data as given in the M2OR odorant receptor database.

These molecules were tested against UniProt Q9R0K2. Conditions: stereoisomer not certain.
Outline: (§1)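 Assay methods differ from source to source, frequently being transient luciferase assays in mammalian cell lines. For each receptor–molecule pair, the label responsive (active) applies when the original authors judged the measured signal statistically different from baseline, and non-responsive (inactive) applies otherwise.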

Chain of UniProt Q9R0K2 (Q9R0K2 as listed by the source): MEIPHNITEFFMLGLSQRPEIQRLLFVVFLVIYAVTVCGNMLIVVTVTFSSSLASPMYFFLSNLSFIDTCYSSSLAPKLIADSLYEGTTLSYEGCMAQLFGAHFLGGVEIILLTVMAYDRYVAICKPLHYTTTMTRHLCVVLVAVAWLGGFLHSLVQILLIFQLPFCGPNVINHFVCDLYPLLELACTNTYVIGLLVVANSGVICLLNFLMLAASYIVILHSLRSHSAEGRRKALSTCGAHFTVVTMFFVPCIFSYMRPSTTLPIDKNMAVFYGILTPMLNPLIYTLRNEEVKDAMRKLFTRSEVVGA

| Compound | odorant receptor agonist call |
| --- | --- |
| CCCCCCCCC(=O)O | inactive |
| CCCCCCCO | inactive |
| c1ccccc1 | inactive |
| CCCCCOC(=O)CCCCC | inactive |
| CCCCCC1=C(C)CCC1=O | inactive |
| CC(C)=CCCC(C)=CCO | active |
| O=C(c1ccccc1)c1ccccc1 | inactive |
| CC(=O)Oc1ccccc1 | inactive |
| COc1cc(C(=O)O)ccc1O | inactive |
| CC12CCC(CC1=O)C2(C)C (stereo not given) | inactive |
| CCCCCCCCCC(=O)[O-].[H+] | inactive |
| CCCCCCC(C)=O | inactive |
| C=CCOC(=O)CCCCCC | inactive |
| CCCCC(=O)CC | inactive |
| CCCC(=O)C(C)=O | inactive |
| CCCCCCCCCCO | inactive |
| O=C1CCOc2ccccc21 | inactive |
| CC(C)=CCCC(C)CCO (stereo not given) | inactive |

| Compound | odorant receptor agonist call |
| --- | --- |
| CCCCC(=O)O | inactive |
| CCCCCCCCS | inactive |
| CCC(=O)O | inactive |
| CC(=O)OCC=C(C)C | inactive |
| CCCCC(C)=O | inactive |
| CCCCCC(=O)CC | inactive |
| CCC(=O)C(=O)CC | inactive |
| O=C1Cc2ccccc2O1 | inactive |
| CCOC(=O)C(C)C | inactive |
| CCCCCCO | inactive |
| CCCCCC=O | inactive |
| CCCCCCCCCS | inactive |
| CCCCCCCCO | inactive |
| CC(=O)OCc1ccccc1 | inactive |
| CCCCOC=O | inactive |
| CCCCCCCCCO | inactive |
| CCCCCCOC(C)=O | inactive |
| CCCCCCCC(C)=O | inactive |

These molecules were tested against T1, UniProt Q9WU86. Conditions: stereoisomer not certain.
T1 sequence (whole entry): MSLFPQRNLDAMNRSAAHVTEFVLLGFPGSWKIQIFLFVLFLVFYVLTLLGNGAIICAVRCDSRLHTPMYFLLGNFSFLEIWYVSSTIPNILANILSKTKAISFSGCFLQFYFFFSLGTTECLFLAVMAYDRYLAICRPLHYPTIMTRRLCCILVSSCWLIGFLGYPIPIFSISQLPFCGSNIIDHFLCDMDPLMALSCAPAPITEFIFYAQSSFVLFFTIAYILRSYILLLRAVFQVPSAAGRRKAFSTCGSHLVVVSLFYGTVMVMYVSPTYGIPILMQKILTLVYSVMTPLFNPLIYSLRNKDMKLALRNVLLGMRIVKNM
Outline: as §1

| Compound | odorant receptor agonist call |
| --- | --- |
| CCCCCCCCC(=O)O | inactive |
| CCCCCCCO | inactive |
| c1ccccc1 | inactive |
| CCCCCOC(=O)CCCCC | inactive |
| CCCCCC1=C(C)CCC1=O | inactive |
| CC(C)=CCCC(C)=CCO | inactive |
| O=C(c1ccccc1)c1ccccc1 | inactive |
| CC(=O)Oc1ccccc1 | active |
| COc1cc(C(=O)O)ccc1O | inactive |
| CC12CCC(CC1=O)C2(C)C (stereo not given) | inactive |
| CCCCCCCCCC(=O)[O-].[H+] | inactive |
| CCCCCCC(C)=O | inactive |
| C=CCOC(=O)CCCCCC | inactive |
| CCCCC(=O)CC | inactive |
| CCCC(=O)C(C)=O | inactive |
| CCCCCCCCCCO | inactive |
| O=C1CCOc2ccccc21 | inactive |
| CC(C)=CCCC(C)CCO (stereo not given) | inactive |

| Compound | odorant receptor agonist call |
| --- | --- |
| CCCCC(=O)O | inactive |
| CCCCCCCCS | inactive |
| CCC(=O)O | inactive |
| CC(=O)OCC=C(C)C | inactive |
| CCCCC(C)=O | inactive |
| CCCCCC(=O)CC | inactive |
| CCC(=O)C(=O)CC | inactive |
| O=C1Cc2ccccc2O1 | inactive |
| CCOC(=O)C(C)C | inactive |
| CCCCCCO | inactive |
| CCCCCC=O | inactive |
| CCCCCCCCCS | inactive |
| CCCCCCCCO | inactive |
| CC(=O)OCc1ccccc1 | inactive |
| CCCCOC=O | inactive |
| CCCCCCCCCO | inactive |
| CCCCCCOC(C)=O | inactive |
| CCCCCCCC(C)=O | inactive |

Each molecule was assayed against T2, UniProt Q9WU94. Conditions: stereoisomer not certain.
T2 sequence (whole entry): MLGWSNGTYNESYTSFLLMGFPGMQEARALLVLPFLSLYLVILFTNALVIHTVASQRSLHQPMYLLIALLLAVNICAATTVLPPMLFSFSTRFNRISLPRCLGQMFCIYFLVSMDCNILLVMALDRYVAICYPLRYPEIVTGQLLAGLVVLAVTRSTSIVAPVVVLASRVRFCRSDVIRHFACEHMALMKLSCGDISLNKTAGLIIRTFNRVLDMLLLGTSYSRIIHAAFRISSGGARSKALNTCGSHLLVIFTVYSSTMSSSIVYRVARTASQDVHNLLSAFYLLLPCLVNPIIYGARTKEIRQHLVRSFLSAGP
Outline: as §1

| Compound | odorant receptor agonist call |
| --- | --- |
| CCCCCCCCC(=O)O | inactive |
| CCCCCCCO | inactive |
| CCCCCCCCCC(=O)[O-].[H+] | inactive |
| CCCCC(=O)O | inactive |
| CCCCCCO | inactive |
| CCCCCCCCO | inactive |
| CCCCCCCCCO | inactive |

Each molecule was assayed against T3, UniProt Q9WVD7. Conditions: stereoisomer not certain.
T3 sequence (whole entry): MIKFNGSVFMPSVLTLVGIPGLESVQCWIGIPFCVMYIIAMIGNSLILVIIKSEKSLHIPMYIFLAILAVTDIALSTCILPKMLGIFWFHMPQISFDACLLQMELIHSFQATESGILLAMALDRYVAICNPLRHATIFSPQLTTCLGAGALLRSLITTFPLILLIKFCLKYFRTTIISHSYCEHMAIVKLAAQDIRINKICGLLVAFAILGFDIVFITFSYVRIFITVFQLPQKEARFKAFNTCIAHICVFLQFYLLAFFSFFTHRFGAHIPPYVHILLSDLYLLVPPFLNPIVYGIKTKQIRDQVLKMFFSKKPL
Outline: as §1

| Compound | odorant receptor agonist call |
| --- | --- |
| CCCCCCCCC(=O)O | active |
| CCCCCCCO | inactive |
| CCCCC(=O)O | inactive |
| CCCCCCO | inactive |
| CCCCCCCCO | active |
| CCCCCCCCCO | active |
